Experimental data from different studies.
Each line is one published result; the experiments were not run side by side.
Sample: Caco-2

| SMILES | tested at | time | measurement | result |
| --- | --- | --- | --- | --- |
| COc1ccc(-c2cc(=O)c3c(O)cc(O[C@@H]4O[C@H](CO[C@@H]5O[C@@H](C)[C@H](O)[C@@H](O)[C@H]5O)[C@@H](O)[C@H](O)[C@H]4O)cc3o2)cc1O | 100 µg/mL | 2 h | Papp B→A | 35.1 ×10⁻⁶ cm/s |
| O=C1CCC(N2Cc3cc(C4CCN(Cc5ccccc5)CC4)ccc3C2=O)C(=O)N1 (stereo not drawn) | 10 µM | 2 h | Papp | 8.1 ×10⁻⁶ cm/s |
| Cc1cc(-c2ccnc3[nH]cc(F)c23)cc(F)c1[C@@]1(O)[C@H](C)CN(C2CCS(=O)(=O)CC2)C[C@@H]1C | 10 µM |  | Papp | 14.8 ×10⁻⁶ cm/s |
| C[C@@H]1O[C@@H](OC[C@H]2O[C@@H](Oc3c(-c4ccc(O)c(O)c4)oc4cc(O)cc(O)c4c3=O)[C@H](O)[C@@H](O)[C@@H]2O)[C@H](O)[C@H](O)[C@H]1O | 50 µg/mL |  | Papp A→B | 0.228 ×10⁻⁶ cm/s |
| CNC(=O)c1ccccc1Nc1cc(Nc2ccc(N3CCOCC3)cc2OC)ncc1C(F)(F)F | 20 µM | 2 h | Papp | 18 ×10⁻⁶ cm/s |
| O=C(Nc1ccc(OC(F)(F)F)cc1)N[C@H]1CC[C@H](Oc2ccc(C(=O)O)cc2)CC1 |  |  | Papp | 4.76 ×10⁻⁶ cm/s |
| O=S1(=O)OC(c2ccc(O)cc2)(c2ccc(O)cc2)c2ccccc21 |  |  | Papp | 0.54 ×10⁻⁶ cm/s |
| O=c1cc(-c2ccc(O)cc2)oc2c([C@@H]3O[C@H](CO)[C@@H](O)[C@H](O)[C@H]3O)c(O)cc(O)c12 | 200 µg/mL |  | Papp A→B | 0.322 ×10⁻⁶ cm/s |
| C[C@@H]1O[C@@H](O[C@H]2[C@H](Oc3cc(O)c4c(c3)O[C@H](c3ccc(O)cc3)CC4=O)O[C@H](CO)[C@@H](O)[C@@H]2O)[C@H](O)[C@H](O)[C@H]1O | 100 µg/mL | 2 h | Papp B→A | 8.02 ×10⁻⁶ cm/s |
| Cc1cc(C)c(CNC(=O)c2cc(Cl)c3c(c2C)O[C@@](C)([C@H]2CC[C@H](N(C)C)CC2)O3)c(=O)[nH]1 | 1 µM |  | Papp B→A | 20.7 ×10⁻⁶ cm/s |
| COc1ccc(CCC(=O)c2c(O)cc(O[C@@H]3O[C@H](CO)[C@@H](O)[C@H](O)[C@H]3O[C@@H]3O[C@@H](C)[C@H](O)[C@@H](O)[C@H]3O)cc2O)cc1O | 100 µg/mL | 2 h | Papp B→A | 8.96 ×10⁻⁶ cm/s |
| Cc1cc(-c2ccnc3[nH]cc(F)c23)cc(F)c1[C@@]1(O)[C@H](C)CN(C(=O)CN)C[C@@H]1C | 10 µM |  | Papp | 5.2 ×10⁻⁶ cm/s |
